# NPY-Y2 antag = NPY-Y2 receptor antagonists, primary screen, cell-based; inhibition, % at 2.7 µM; NPY-Y2 expressing cells, antagonist mode; 140,000 tested, 0.99% active; Neuropeptide Y receptor type 2 (Homo sapiens), P49146; in the data active = inhibition above about 17%
# NPY-Y1 PAM-ag = NPY-Y1 receptor potentiators or agonists, primary screen, cell-based; Neuropeptide Y receptor type 1 (Homo sapiens), P25929; NPY-Y1 expressing cells, potentiator/agonist activation; activation, % at 3.6 µM; 220,000 tested, 0.37% active; AID 1304, 2008; in the data active = activation above about 33%, passing the limit was not always enough;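 also: cells stimulated with NPY at EC10 then isoproterenol at EC100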
# Target sequence (P25929 whole entry, looked up): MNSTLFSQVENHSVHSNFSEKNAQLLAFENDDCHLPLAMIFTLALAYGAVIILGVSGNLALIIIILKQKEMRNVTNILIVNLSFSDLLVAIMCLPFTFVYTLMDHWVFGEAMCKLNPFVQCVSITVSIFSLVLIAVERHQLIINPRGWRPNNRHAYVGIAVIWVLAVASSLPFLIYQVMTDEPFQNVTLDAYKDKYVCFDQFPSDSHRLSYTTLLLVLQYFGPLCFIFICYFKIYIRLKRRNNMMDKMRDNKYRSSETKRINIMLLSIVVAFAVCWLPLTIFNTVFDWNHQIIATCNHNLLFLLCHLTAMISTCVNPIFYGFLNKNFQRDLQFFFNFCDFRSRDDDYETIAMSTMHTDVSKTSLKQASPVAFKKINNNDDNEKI
# NPY-Y1 antag = NPY-Y1 receptor antagonists, primary screen, cell-based; HEK293-CNG Y1 cells, membrane potential fluorescence; NPY at EC95, then isoproterenol; 200,000 tested, 1% active; Neuropeptide Y receptor type 1 (Homo sapiens), P25929; inhibition, % at 3.6 µM;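 active = inhibition above the campaign mean inhibition of all tested compounds plus 3 SD, cut at about 20% in these data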
#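 Material: HEK293 Y1/CNG channel cell line; also added: NPY (25 nM), isoproterenol (1 µM), Ro 20-1724 (25 µM); doses: one concentration, 3.6 µM, in 0.4% DMSO; schedule: compound incubation 1 h at room temperature, readout 45 min post-stimulation; technique: membrane potential fluorescence; measure: fluorescence ratio normalized to % inhibition between controls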
# NPY2 pot ag = NPY-Y2 potentiators or agonists, primary screen, cell-based; Neuropeptide Y receptor type 2 (Homo sapiens), P49146; cells expressing NPY-Y2, potentiator/agonist read-out; activation, % at 3.6 µM; 220,000 tested, 0.45% active; in the data active = activation above about 27%;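 also: cells stimulated with NPY near EC25 plus isoproterenol at EC100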
# NPY-Y1 antag ct = NPY-Y1 receptor antagonists, selectivity check, counter-screen for NPY-Y2 antagonist project, cell-based; shares compounds with NPY-Y2 antag; cell-based NPY-Y1 antagonism counterscreen; inhibition, % at 3.6 µM; 710 tested, 19% active; AID 1256, 2008; in the data active = inhibition above about 20%;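 also: cells challenged with NPY then isoproterenol with cAMP sensed through a CNG channel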
# NPY-Y2 ant conf = NPY-Y2 receptor antagonists, retest of hits, confirmation, HEK293-CNG cells, membrane potential fluorescence, triplicate; inhibition, % at 2.8 µM; shares compounds with NPY-Y2 antag; 710 tested, 32% active; HEK293 NPY-Y2 CNG channel;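 active = mean inhibition of triplicate wells above the hit cutoff set in the primary screen, cut at about 17% in these data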
# Hits are given with their value; i = inactive; nt = not tested or not shown. Compounds with a hit are over-represented: about 1.8% of the library has one in this group of screens.
SMILES,NPY-Y2 antag,NPY-Y1 PAM-ag,NPY-Y1 antag,NPY2 pot ag,others
CCN(CCNc1ccc([N+](=O)[O-])c2cccnc12)S(=O)(=O)c1ccccc1,i,61,i,70,
N#Cc1ccccc1Cn1cc(C(=O)c2ccco2)c2ccccc21,17,i,i,i,NPY-Y1 antag ct=i;NPY-Y2 ant conf=i
CN1CCN(c2c(C#N)c(C(F)(F)F)nn2C)CC1,nt,i,i,i,
CCOC(=O)c1c(C)n(Cc2ccco2)c2ccc(O)cc12,i,i,i,i,
CC(CCc1ccccc1)NC(C)C(O)c1ccc(O)cc1 (centres undefined),i,92,i,86,
CC(Oc1ccc(-c2ccccc2)cc1)C(=O)O (centres undefined),i,i,25,i,
COC(=O)[C@@H]1C[C@H]1[C@@H](NP(=O)(c1ccccc1)c1ccccc1)c1ccccc1,i,i,i,i,
Cc1cc(OC(=O)CCCNC(=O)OC(C)(C)C)c2c3c(c(=O)oc2c1)CCC3,i,i,i,i,
COc1ccc(C)cc1NC(=O)c1c(C)nn(Cc2ccccc2)c1Cl,21,i,20,i,
C=CC1CN2CCC1CC2c1[nH]c2ccccc2c1CCO (centres undefined),i,i,i,i,
CN(C(=O)CNC(=O)OCc1ccccc1)c1ccc(Br)cc1C(=O)c1ccccc1Cl,18,i,23,i,
O=P(Oc1ccccc1)(Oc1ccccc1)C(Nc1ccccc1)c1ccccc1 (centres undefined),28,i,i,i,NPY-Y1 antag ct=27;NPY-Y2 ant conf=20
C[C@H]1O[C@@H](O[C@H]2[C@@H](O)C[C@H](O[C@H]3[C@@H](O)C[C@H](O[C@H]4CC[C@@]5(C)[C@H](CC[C@@H]6[C@@H]5CC[C@]5(C)[C@@H](C7=CC(=O)OC7)CC[C@]65O)C4)O[C@@H]3C)O[C@@H]2C)C[C@H](O)[C@@H]1O,45,i,51,i,
CC1CCN(c2cc(Br)c([N+](=O)[O-])cc2F)CC1,nt,i,nt,i,
CN(C)c1ccc(P(=S)(N(C)C)N(C)C)cc1,i,i,i,i,
O=C(c1ccco1)c1cn(Cc2ccccc2)c2ccccc12,i,i,i,i,
CCC(=NCCC(c1ccccc1)c1ccccc1)c1c(O)[nH]c(=O)[nH]c1=O,35,i,i,i,NPY-Y1 antag ct=40;NPY-Y2 ant conf=67
CCOc1ccc(N2C(=O)NC(=O)/C(=C/c3cnc(SC)nc3)C2=O)cc1,nt,i,i,i,
Cc1ccc(OP(=O)(O)Oc2ccc(C)cc2)cc1,i,i,26,i,
CCN1CCN(Cc2ccc(C)cc2)CC1,i,i,i,i,
C[C@@H]1O[C@@H](O[C@H]2C[C@@H](O)[C@]3(CO)[C@H]4[C@H](O)C[C@]5(C)[C@@H](C6=CC(=O)OC6)CC[C@]5(O)[C@@H]4CC[C@]3(O)C2)[C@H](O)[C@H](O)[C@H]1O,22,i,34,i,
CCN1CCN(Cc2cc(C(C)(C)C)c(O)c(C(C)(C)C)c2)CC1,i,68,i,62,
O=P(O)(Oc1ccccc1)OC(c1ccccc1)C(F)(F)C(F)(F)F (centres undefined),nt,i,i,i,
Cc1cc(C)n2nc(SC(C)C(=O)N3CCC4(CC3)OCCO4)nc2n1 (centres undefined),i,73,i,99,
C=C[C@@H]1C[C@@]1(C)[C@@H](NP(=O)(c1ccccc1)c1ccccc1)c1ccccc1,23,i,38,i,
SMILES,NPY-Y2 antag,NPY-Y1 PAM-ag,NPY-Y1 antag,NPY2 pot ag,others
CC12CC[C@H]3[C@@H](CCC4(O)C[C@H](O)CCC34/C=N/NC(=O)c3ccccc3Cl)C1(O)CCC2C1=CC(=O)OC1 (some centres undefined),nt,i,nt,i,
Cc1[nH]c2ccccc2c1C(=O)C(=O)N1CC2CC(C1)c1cccc(=O)n1C2 (centres undefined),nt,i,i,i,
CCN(CCNc1ccc([N+](=O)[O-])c2cccnc12)S(=O)(=O)c1ccc(Cl)cc1,i,i,i,i,
CCCCC(=O)N/N=C/c1c(O)n(-c2cccc3ccccc23)c(=O)[nH]c1=O,nt,i,nt,i,
CC1=CC(=C2C(=O)NC(=S)NC2=O)C=C(C(F)(F)F)N1CCc1ccccc1,nt,i,i,i,
CC(NCc1ccc(Cl)cc1)C(O)c1ccccc1 (centres undefined),i,i,i,i,
Cc1c(C(=O)C(=O)N2CCC3(CC2)OCCO3)c2ccccc2n1C,nt,i,i,i,
CC(C)(C)NCC(O)c1cc(Cl)c(N)c(Cl)c1 (centres undefined),i,97,i,88,
CCCCn1c(O)c(C(=O)/C=C/c2c[nH]c3ccccc23)c(=O)[nH]c1=O,nt,i,nt,i,
CCCCn1c(C)c(C(=O)OCC)c2c(CN3CCOCC3)c(O)ccc21,34,i,33,i,
COC(=O)[C@H]1C[C@@H]1[C@H](NP(=O)(c1ccccc1)c1ccccc1)c1ccccc1,19,i,40,i,
COP(=O)(OC)C(Nc1ccccn1)c1ccccc1 (centres undefined),i,i,i,i,
O=c1oc2ccccc2c(O)c1[C@H]1c2ccc(O)cc2Oc2c1c(=O)oc1ccccc21,nt,i,nt,i,
CC1CCC(C(C)C)C(OC(=O)COC(=O)c2ccccc2N)C1 (centres undefined),18,i,i,i,NPY-Y1 antag ct=i;NPY-Y2 ant conf=i
CCNC(=O)C1OC(n2cnc3c(N)ncnc32)C(O)C1O (centres undefined),138,i,127,i,
Cc1cc(OC(=O)CCNC(=O)OC(C)(C)C)c2c3c(c(=O)oc2c1)CCC3,i,i,i,68,
N=C(N)c1c(O)n(C2CCCCC2)c(=O)n(C2CCCCC2)c1=O,i,i,i,31,
CCOP(=S)(OCC)c1ccc(N(C)C)cc1,17,i,i,i,NPY-Y1 antag ct=i;NPY-Y2 ant conf=i
Cc1nc2ccc(Cl)cc2c(-c2ccccc2)c1C(=O)O,i,i,i,i,
CC(C)[N+]12CCC(CC1)C(C(O)(c1ccccc1)c1ccccc1)C2 (centres undefined),nt,i,nt,i,
CN[C@H]1C[C@H]2O[C@@](C)([C@H]1OC)n1c3ccccc3c3c4c(c5c6ccccc6n2c5c31)C(=O)NC4,30,i,54,i,
CCN(CC)C(=O)c1ccc(NC(=O)Nc2ccccc2F)cc1,nt,i,i,i,
O=C(c1ccco1)c1cn(Cc2ccccc2Cl)c2ccccc12,24,i,i,i,NPY-Y1 antag ct=i;NPY-Y2 ant conf=i

# High-throughput results as filed in PubChem.
